# Tests used:
# [1] = Inhibition of carboxylesterase (unknown origin) using 4-nitrophenyl acetate as substrate by UV-Vis spectrophotometer; design: species or system Homo sapiens
# How it was run: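 Read-out was 4-nitrophenol released by CaE hydrolysis of 1.0 mmol/L 4-nitrophenyl acetate, measured at 405 nm. Reactions ran in 100 mmol/L potassium phosphate buffer, pH 8.0, at 25 °C. CaE activity was taken as proportional to 4-nitrophenol concentration.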
# [2] = target: T1, Acetylcholinesterase (Homo sapiens, UniProt P22303); assay: Inhibition of acetylcholinesterase (unknown origin) using acetylthiocholine iodide as substrate after 25 mins by Ellmann method
# How it was run: (§1)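 Modified Ellman assay, triplicate. Compounds dissolved in Tween 80, diluted with water to five concentrations. Mix: enzyme […], substrate (acetylthiocholine iodide or butyrylthiocholine iodide) and test compound in phosphoric acid buffer, pH 8.0, 0.1 mol/L. Incubated 25 min at 30 °C, then terminated. IC50 reported as mean ± SD of three experiments.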
# [3] = target: Cholinesterase (Homo sapiens, UniProt P06276); assay: Inhibition of butyrylcholinesterase (unknown origin) using butyrylthiocholine iodide as substrate after 25 mins by Ellmann method; how it was run: as §1
# [4] = organism: Homo sapiens; assay: Selectivity index, ratio of IC50 for butyrylcholinesterase (unknown origin) to IC50 for acetylcholinesterase (unknown origin)
# [5] = Octanol-water partition coefficient, log P of the compound at pH 7.4 by shake flask method; assay type: physicochemical
# How it was run: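 Shake flask partition between octanol and PBS (pH 7.4). Mixture shaken at 37 °C overnight, then centrifuged at 2000 rpm for 20 min. Phases analysed by C18 HPLC with methanol-0.1% TEA (85:15, v/v) at 1.0 mL/min and 32 °C, detection at 322 nm. Run in triplicate, log P calculated.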
# [6] = target: T1, Acetylcholinesterase; assay: Potency index, ratio of rivastigmine IC50 to compound IC50 for acetylcholinesterase (unknown origin)
# [7] = target: T1, Acetylcholinesterase; assay: Competitive inhibition of acetylcholinesterase (unknown origin) using acetylthiocholine iodide as substrate by Michaelis-Menten plot analysis
# [8] = target: T1, Acetylcholinesterase; assay: Noncompetitive inhibition of acetylcholinesterase (unknown origin) using acetylthiocholine iodide as substrate by Michaelis-Menten plot analysis
# T1 sequence (P22303 whole entry): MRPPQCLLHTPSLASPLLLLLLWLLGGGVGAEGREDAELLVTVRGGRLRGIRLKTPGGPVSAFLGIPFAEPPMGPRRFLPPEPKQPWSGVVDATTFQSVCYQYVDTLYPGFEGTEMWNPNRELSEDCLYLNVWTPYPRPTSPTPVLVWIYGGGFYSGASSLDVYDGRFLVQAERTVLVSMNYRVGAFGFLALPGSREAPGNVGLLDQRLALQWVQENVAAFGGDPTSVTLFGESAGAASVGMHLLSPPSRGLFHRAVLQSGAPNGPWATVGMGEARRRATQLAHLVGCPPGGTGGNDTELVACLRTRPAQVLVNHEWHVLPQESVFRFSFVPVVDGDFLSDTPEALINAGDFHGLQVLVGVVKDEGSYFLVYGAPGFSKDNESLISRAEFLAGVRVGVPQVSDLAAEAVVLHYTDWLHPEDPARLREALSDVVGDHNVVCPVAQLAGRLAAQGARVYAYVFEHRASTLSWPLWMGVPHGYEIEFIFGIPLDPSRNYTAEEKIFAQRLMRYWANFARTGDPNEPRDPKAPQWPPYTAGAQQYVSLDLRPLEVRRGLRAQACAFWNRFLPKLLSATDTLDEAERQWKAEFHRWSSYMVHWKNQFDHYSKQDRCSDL
# Chain of Cholinesterase (P06276 whole entry): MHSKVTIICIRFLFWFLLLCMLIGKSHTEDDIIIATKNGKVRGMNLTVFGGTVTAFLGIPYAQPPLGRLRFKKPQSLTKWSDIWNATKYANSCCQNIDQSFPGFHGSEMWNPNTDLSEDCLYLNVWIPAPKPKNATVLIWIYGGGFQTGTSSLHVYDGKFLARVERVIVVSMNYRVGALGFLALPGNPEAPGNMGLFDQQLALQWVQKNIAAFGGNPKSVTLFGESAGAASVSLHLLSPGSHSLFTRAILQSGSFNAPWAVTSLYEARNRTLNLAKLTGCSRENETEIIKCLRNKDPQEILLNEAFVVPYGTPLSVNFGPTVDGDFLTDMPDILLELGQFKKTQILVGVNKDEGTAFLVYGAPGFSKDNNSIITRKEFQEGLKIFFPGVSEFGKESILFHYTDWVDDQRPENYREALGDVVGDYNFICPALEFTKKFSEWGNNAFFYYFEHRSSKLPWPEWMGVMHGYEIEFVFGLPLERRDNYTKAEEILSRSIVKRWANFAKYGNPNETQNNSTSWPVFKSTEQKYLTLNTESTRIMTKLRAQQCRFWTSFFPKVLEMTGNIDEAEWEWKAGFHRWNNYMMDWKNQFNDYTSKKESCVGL
compound,measurement,setting,value
COc1cc(/C=C/C(=O)Nc2ccccc2)ccc1OCCCCCCN1CCCCC1,IC50,[1],> 500000 nM
same,IC50,[2],710 nM
same,IC50,[3],13000 nM
same,Ratio IC50,[4],18.3
same,logD,[5],1.77
same,Ratio IC50,[6],15
same,Ki,[7],480 nM
same,Ki,[8],920 nM

# Reference: ChEMBL document CHEMBL3994591, “Novel ferulic amide derivatives with tertiary amine side chain as acetylcholinesterase and butyrylcholinesterase inhibitors: The influence of carbon spacer length, alkylamine and aromatic group” (Eur J Med Chem, 2017)
